Assays:
Rattus norvegicus [1] = assay: Apparent terminal half life as total radioactivity in female Sprague-Dawley rat plasma at 15 mg/kg, po administered as single dose by LC/MS/MS analysis; assay type: ADME, organism-based; set-up: dose 15 mg/kg, dosed compound name [14C]Sunitinib, route oral; conditions: in vivo
Outline: (§1)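 Single dose of [14C]sunitinib L-malate as free base, 50 µCi/kg. IV dose was 5 mg/kg by tail vein in 5 females. Oral dose was 15 mg/kg by gavage in 3 females and 3 males. Total radioactivity was by scintillation counting. […] Cmax was read from raw data, t½ by log-linear regression, AUC by linear trapezoidal rule.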

Zone of skin = assay: Drug concentration in male albino rat abdomen skin assessed as radioactivity per gram of tissue at 20 mg/kg administered as single dose via gastric gavage measured after 24 hrs by autoradiographic analysis; assay type: ADME, organism-based; set-up: dose 20 mg/kg, dosed compound name [14C]Sunitinib; conditions: in vivo, po
Adrenal = assay: Drug concentration in female Lister Hooded pigmented rat adrenal assessed as radioactivity per gram of tissue at 20 mg/kg administered as single dose via gastric gavage measured after 72 hrs by autoradiographic analysis; assay type: ADME, organism-based; set-up: dose 20 mg/kg, dosed compound name [14C]Sunitinib; conditions: in vivo, po
Outline: (§2)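 Lister Hooded (pigmented) rats, ca 7-8 weeks old, acclimated 7 days, given [14C]sunitinib L-malate by gastric gavage at 20 mg/kg (15 mg freebase/kg, 100 µCi/kg). One male and one female killed by CO2 at 24, 72, 168 and 336 h. Carcasses frozen in solid CO2/hexane and embedded in frozen cellulose. 30 µm sagittal cryosections were freeze-dried. Tissue radioactivity measured by quantitative whole-body autoradiography against calibration standards, with background subtracted.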

Liver [2] = assay: Drug concentration in male albino rat liver assessed as radioactivity per gram of tissue at 20 mg/kg administered as single dose via gastric gavage measured after 24 hrs by autoradiographic analysis; assay type: ADME, organism-based; set-up: dose 20 mg/kg, dosed compound name [14C]Sunitinib; conditions: in vivo, po
[3] = Drug concentration in male albino rat pituitary gland assessed as radioactivity per gram of tissue at 20 mg/kg administered as single dose via gastric gavage measured after 6 hrs by autoradiographic analysis; assay type: ADME, organism-based; set-up: dose 20 mg/kg, dosed compound name [14C]Sunitinib; conditions: in vivo, po
Brain [4] = assay: Drug concentration in female albino rat brain assessed as radioactivity per gram of tissue at 20 mg/kg administered as single dose via gastric gavage measured after 3 hrs by autoradiographic analysis; assay type: ADME, organism-based; set-up: dose 20 mg/kg, dosed compound name [14C]Sunitinib; conditions: in vivo, po
Outline: (§3)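 Sprague Dawley (albino) rats, ca 7-8 weeks old, received a single gastric-gavage dose of [14C]sunitinib L-malate at 20 mg/kg (15 mg freebase/kg, 100 µCi/kg). One animal per sex killed by CO2 at 3, 6, 24, 72 and 168 h, then frozen in CO2/hexane. 30 µm sagittal sections were cut and freeze-dried. Radioactivity per gram quantified by whole-body autoradiography using regression against standards. LOQ 0.04–0.06 µg freebase equiv/g.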

Liver [5] = assay: Drug concentration in male Lister Hooded pigmented rat liver assessed as radioactivity per gram of tissue at 20 mg/kg administered as single dose via gastric gavage measured after 72 hrs by autoradiographic analysis; assay type: ADME, organism-based; set-up: dose 20 mg/kg, dosed compound name [14C]Sunitinib; conditions: in vivo, po
[6] = Drug concentration in male Lister Hooded pigmented rat bladder assessed as radioactivity per gram of tissue at 20 mg/kg administered as single dose via gastric gavage measured after 168 hrs by autoradiographic analysis; assay type: ADME, organism-based, Urinary bladder; set-up: dose 20 mg/kg, dosed compound name [14C]Sunitinib; conditions: in vivo, po
Lung [7] = assay: Drug concentration in male albino rat lung assessed as radioactivity per gram of tissue at 20 mg/kg administered as single dose via gastric gavage measured after 24 hrs by autoradiographic analysis; assay type: ADME, organism-based; set-up: dose 20 mg/kg, dosed compound name [14C]Sunitinib; conditions: in vivo, po
Blood = assay: Drug concentration in female albino rat blood assessed as radioactivity per gram of tissue at 20 mg/kg administered as single dose via gastric gavage measured after 24 hrs by autoradiographic analysis; assay type: ADME, organism-based; set-up: dose 20 mg/kg, dosed compound name [14C]Sunitinib; conditions: in vivo, po; outline: as §3
Stomach [8] = assay: Drug concentration in female albino rat stomach assessed as radioactivity per gram of tissue at 20 mg/kg administered as single dose via gastric gavage measured after 72 hrs by autoradiographic analysis; assay type: ADME, organism-based; set-up: dose 20 mg/kg, dosed compound name [14C]Sunitinib; conditions: in vivo, po
Liver [9] = assay: Drug concentration in male Lister Hooded pigmented rat liver assessed as radioactivity per gram of tissue at 20 mg/kg administered as single dose via gastric gavage measured after 24 hrs by autoradiographic analysis; assay type: ADME, organism-based; set-up: dose 20 mg/kg, dosed compound name [14C]Sunitinib; conditions: in vivo, po
Cynomolgus monkey = assay: Tmax as total radioactivity in male cynomolgus monkey plasma at 6 mg/kg, po administered as single dose by LC/MS/MS analysis; assay type: ADME, organism-based, Macaca fascicularis; set-up: dose 6 mg/kg, dosed compound name [14C]Sunitinib, route oral; conditions: in vivo
Large intestine = assay: Drug concentration in male albino rat large intestine assessed as radioactivity per gram of tissue at 20 mg/kg administered as single dose via gastric gavage measured after 3 hrs by autoradiographic analysis; assay type: ADME, organism-based; set-up: dose 20 mg/kg, dosed compound name [14C]Sunitinib; conditions: in vivo, po
Rattus norvegicus [10] = assay: Cmax as total radioactivity in female Sprague-Dawley rat plasma at 5 mg/kg, iv administered as single dose by LC/MS/MS analysis; assay type: ADME, organism-based; set-up: dose 5 mg/kg, dosed compound name [14C]Sunitinib, route intravenous; conditions: in vivo; outline: as §1
Brain [11] = assay: Drug concentration in male albino rat brain assessed as radioactivity per gram of tissue at 20 mg/kg administered as single dose via gastric gavage measured after 6 hrs by autoradiographic analysis; assay type: ADME, organism-based; set-up: dose 20 mg/kg, dosed compound name [14C]Sunitinib; conditions: in vivo, po
[12] = Drug concentration in female albino rat preputial gland assessed as radioactivity per gram of tissue at 20 mg/kg administered as single dose via gastric gavage measured after 6 hrs by autoradiographic analysis; assay type: ADME, organism-based; set-up: dose 20 mg/kg, dosed compound name [14C]Sunitinib; conditions: in vivo, po
Outline: (§4)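 Sprague Dawley albino rats, ca 7-8 weeks old, dosed once by gastric gavage with [14C]sunitinib L-malate (15 mg freebase/kg, 100 µCi/kg). One male and one female killed by CO2 at 3, 6, 24, 72 and 168 h. Carcasses frozen in solid CO2/hexane, embedded and cut into 30 µm sagittal sections, then freeze-dried. Radioactivity quantified by whole-body autoradiography against standards by regression, background subtracted.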

[13] = Drug concentration in male Lister Hooded pigmented rat pituitary gland assessed as radioactivity per gram of tissue at 20 mg/kg administered as single dose via gastric gavage measured after 168 hrs by autoradiographic analysis; assay type: ADME, organism-based; set-up: dose 20 mg/kg, dosed compound name [14C]Sunitinib; conditions: in vivo, po
[14] = Drug concentration in female Lister Hooded pigmented rat lachrymal gland assessed as radioactivity per gram of tissue at 20 mg/kg administered as single dose via gastric gavage measured after 24 hrs by autoradiographic analysis; assay type: ADME, organism-based; set-up: dose 20 mg/kg, dosed compound name [14C]Sunitinib; conditions: in vivo, po; outline: as §2
Liver [15] = assay: Drug concentration in male albino rat liver assessed as radioactivity per gram of tissue at 20 mg/kg administered as single dose via gastric gavage measured after 3 hrs by autoradiographic analysis; assay type: ADME, organism-based; set-up: dose 20 mg/kg, dosed compound name [14C]Sunitinib; conditions: in vivo, po
Stomach [16] = assay: Drug concentration in male albino rat stomach assessed as radioactivity per gram of tissue at 20 mg/kg administered as single dose via gastric gavage measured after 6 hrs by autoradiographic analysis; assay type: ADME, organism-based; set-up: dose 20 mg/kg, dosed compound name [14C]Sunitinib; conditions: in vivo, po
Kidney [17] = assay: Drug concentration in male albino rat kidney assessed as radioactivity per gram of tissue at 20 mg/kg administered as single dose via gastric gavage measured after 3 hrs by autoradiographic analysis; assay type: ADME, organism-based; set-up: dose 20 mg/kg, dosed compound name [14C]Sunitinib; conditions: in vivo, po
Spleen = assay: Drug concentration in female Lister Hooded pigmented rat spleen assessed as radioactivity per gram of tissue at 20 mg/kg administered as single dose via gastric gavage measured after 24 hrs by autoradiographic analysis; assay type: ADME, organism-based; set-up: dose 20 mg/kg, dosed compound name [14C]Sunitinib; conditions: in vivo, po; outline: as §2
[18] = Drug concentration in male Lister Hooded pigmented rat skeletal muscle assessed as radioactivity per gram of tissue at 20 mg/kg administered as single dose via gastric gavage measured after 24 hrs by autoradiographic analysis; assay type: ADME, organism-based; set-up: dose 20 mg/kg, dosed compound name [14C]Sunitinib; conditions: in vivo, po
Brain [19] = assay: Drug concentration in female albino rat brain assessed as radioactivity per gram of tissue at 20 mg/kg administered as single dose via gastric gavage measured after 6 hrs by autoradiographic analysis; assay type: ADME, organism-based; set-up: dose 20 mg/kg, dosed compound name [14C]Sunitinib; conditions: in vivo, po; outline: as §3
Lung [20] = assay: Drug concentration in male albino rat lung assessed as radioactivity per gram of tissue at 20 mg/kg administered as single dose via gastric gavage measured after 3 hrs by autoradiographic analysis; assay type: ADME, organism-based; set-up: dose 20 mg/kg, dosed compound name [14C]Sunitinib; conditions: in vivo, po
[21] = Drug concentration in male Lister Hooded pigmented rat eye assessed as radioactivity per gram of tissue at 20 mg/kg administered as single dose via gastric gavage measured after 336 hrs by autoradiographic analysis; assay type: ADME, organism-based; set-up: dose 20 mg/kg, dosed compound name [14C]Sunitinib; conditions: in vivo, po
Kidney [22] = assay: Drug concentration in female albino rat kidney assessed as radioactivity per gram of tissue at 20 mg/kg administered as single dose via gastric gavage measured after 24 hrs by autoradiographic analysis; assay type: ADME, organism-based; set-up: dose 20 mg/kg, dosed compound name [14C]Sunitinib; conditions: in vivo, po; outline: as §4

Molecule `CCN(CC)CCNC(=O)c1c(C)[nH]c(/[14CH]=C2\C(=O)Nc3ccc(F)cc32)c1C.O=C(O)C[C@H](O)C(=O)O` has a t1/2 lambda z (Rattus norvegicus [1]) of 9 h, a Radiolabel recovery (Zone of skin) of 3.39 ugequiv and a Radiolabel recovery (Adrenal) of 1.57 ugequiv. It also gave a Radiolabel recovery (Liver [2]) of 1.7 ugequiv, a Radiolabel recovery [3] of 22.94 ugequiv and a Radiolabel recovery (Brain [4]) of 0.52 ugequiv. It also gave a Radiolabel recovery (Liver [5]) of 0.22 ugequiv, a Radiolabel recovery [6] of 0.06 ugequiv and a Radiolabel recovery (Lung [7]) of 0.87 ugequiv. It also gave a Radiolabel recovery (Blood) of 0.19 ugequiv, a Radiolabel recovery (Stomach [8]) of 0.15 ugequiv and a Radiolabel recovery (Liver [9]) of 2.09 ugequiv. For the same molecule, the Tmax (Cynomolgus monkey) was 8 h, the Radiolabel recovery (Large intestine) was 6.05 ugequiv and the Cmax (Rattus norvegicus [10]) was 2148 ngequiv/ml. The Radiolabel recovery (Brain [11]) was 0.34 ugequiv, the Radiolabel recovery [12] was 14.48 ugequiv and the Radiolabel recovery [13] was 81.06 ugequiv. The Radiolabel recovery [14] was 2.05 ugequiv, the Radiolabel recovery (Liver [15]) was 15.71 ugequiv and the Radiolabel recovery (Stomach [16]) was 9.3 ugequiv. The Radiolabel recovery (Kidney [17]) was 13.24 ugequiv, the Radiolabel recovery (Spleen) was 2.79 ugequiv and the Radiolabel recovery [18] was 0.3 ugequiv. For the same molecule, the Radiolabel recovery (Brain [19]) was 0.43 ugequiv, the Radiolabel recovery (Lung [20]) was 20.7 ugequiv and the Radiolabel recovery [21] was 39.4 ugequiv. The Radiolabel recovery (Kidney [22]) was 4.79 ugequiv.

Reference: ChEMBL document CHEMBL3525900, “Pharmacokinetics, distribution, and metabolism of [14C]sunitinib in rats, monkeys, and humans” (Drug Metab Dispos, 2012)
